Experimental data reported in ChEMBL document CHEMBL3627612, “Hirsutinolide Series Inhibit Stat3 Activity, Alter GCN1, MAP1B, Hsp105, G6PD, Vimentin, TrxR1, and Importin α-2 Expression, and Induce Antitumor Effects against Human Glioma” (J Med Chem, 2015).
Active and inactive are the calls of the source. The calls are words filed in the database; no cut-off is given here.

Legend:
MCF7 = assay: Antiproliferative activity against human MCF7 cells for 72 hrs by cyquant assay; type: functional, cell-based; settings: MCF7, 72 h
Outline: (§1)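 CyQuant proliferation assay after 72 h compound exposure of cultured cells; relative viability normalized to DMSO-treated control; IC50 values derived. Glioma lines grown in RPMI or DMEM with 10% FBS and 1% nonessential amino acids.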

[1] = Antiproliferative activity against human Glioma (G12) patient derived xenograft cells at 5 uM after 72 hrs by cyquant assay; type: functional, Glioma cell
MDA-MB-231 [2] = assay: Antiproliferative activity against human MDA-MB-231 cells at 5 uM for 72 hrs by cyquant assay; type: functional, cell-based
SF-295 = assay: Antiproliferative activity against human SF295 cells at 5 uM for 72 hrs by cyquant assay; type: functional, cell-based
[3] = Cytotoxicity against mouse NIH/3T3 cells at 5uM after 72 hrs by cyquant cells; type: cell-based; settings: nih3t3, 72 h; outline: as §1
U-251 = assay: Anticlonogenic activity against human U251MG cells for 72 hrs measured after 2 weeks by crystal-violet staining based assay; type: functional, cell-based
Outline: (§2)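 Single-cell seeding at 250 cells per well; cells treated once the next day for 72 h with 0–5 μM compound, then grown until large colonies were visible (NIH3T3 1 week, MDA-MB-231 and U251MG 2 weeks, MCF-7 4 weeks). Colonies stained with crystal violet for 4 h, imaged and counted.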

MDA-MB-231 [4] = assay: Anticlonogenic activity against human MDA-MB-231 cells for 72 hrs measured after 2 weeks by crystal-violet staining based assay; type: functional, cell-based; outline: as §2
[5] = Cytotoxicity against mouse NIH/3T3 cells assessed as colony survival at 1 to 5 uM for 72 hrs measured after 1 week by crystal-violet staining based assay; type: cell-based; settings: nih3t3, 5 µM; outline: as §2
[6] = target: Signal transducer and activator of transcription 3 (Mus musculus) (UniProt P42227); assay: Inhibition of Stat3 dimer DNA binding activity in mouse NIH3T3/vSrc nuclear extract at 5 uM preincubated for 30 mins followed by addition of radiolabeled probe hSIE for 30 mins by EMSA
Signal transducer and activator of transcription 3 (Mus musculus), sequence (P42227 whole entry): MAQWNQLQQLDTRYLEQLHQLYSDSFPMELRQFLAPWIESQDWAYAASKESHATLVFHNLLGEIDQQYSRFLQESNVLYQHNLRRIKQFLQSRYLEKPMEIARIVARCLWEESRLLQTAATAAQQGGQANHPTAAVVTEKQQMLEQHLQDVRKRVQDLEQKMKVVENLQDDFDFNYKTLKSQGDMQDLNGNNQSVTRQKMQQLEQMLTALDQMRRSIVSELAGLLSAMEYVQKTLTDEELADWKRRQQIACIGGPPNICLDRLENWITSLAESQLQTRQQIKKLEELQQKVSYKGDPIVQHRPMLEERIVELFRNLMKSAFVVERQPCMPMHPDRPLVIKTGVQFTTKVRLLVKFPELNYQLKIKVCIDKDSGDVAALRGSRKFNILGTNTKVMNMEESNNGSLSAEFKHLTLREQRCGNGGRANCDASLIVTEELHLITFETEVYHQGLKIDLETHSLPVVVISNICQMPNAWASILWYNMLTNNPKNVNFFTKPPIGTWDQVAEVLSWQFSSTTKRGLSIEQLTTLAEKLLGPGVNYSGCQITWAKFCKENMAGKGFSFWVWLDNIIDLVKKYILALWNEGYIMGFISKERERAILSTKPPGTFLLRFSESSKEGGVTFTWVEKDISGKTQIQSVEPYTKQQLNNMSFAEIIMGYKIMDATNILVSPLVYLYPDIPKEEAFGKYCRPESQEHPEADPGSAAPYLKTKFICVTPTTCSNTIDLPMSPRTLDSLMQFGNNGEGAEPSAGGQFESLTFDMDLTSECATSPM

[7] = target: Signal transducer and activator of transcription 1/ 3 (Mus musculus) (UniProt P42227+P42225); assay: Inhibition of Stat1:Stat3 dimer DNA binding activity in EGF-stimulated mouse NIH3T3 nuclear extract expressing human EGFR assessed as residual activity at 5 uM preincubated for 30 mins followed by addition of radiolabeled probe hSIE for 30 mins by EMSA; type: cell-free
[8] = target: Signal transducer and activator of transcription 3 (Mus musculus) (UniProt P42227); assay: Inhibition of Stat3 dimer DNA binding activity in EGF-stimulated mouse NIH3T3 nuclear extract expressing human EGFR assessed as residual activity at 5 uM preincubated for 30 mins followed by addition of radiolabeled probe hSIE for 30 mins by EMSA
NIH3T3 [9] = assay: Inhibition of Stat5 dimer DNA binding activity in EGF-stimulated mouse NIH3T3 nuclear extract expressing human EGFR at 5 uM preincubated for 30 mins followed by addition of radiolabeled probe MGFe for 30 mins by EMSA; type: cell-free
[10] = target: T1, Signal transducer and activator of transcription 3 (Homo sapiens, UniProt P40763); assay: Inhibition of Stat3 dimer DNA binding activity in human U251MG cells nuclear extract after 1.5 hrs by EMSA using radiolabeled probe hSIE
T1 sequence (P40763 whole entry): as the sequence (P42227 whole entry) above, with D760E counted along it

Glioma cell = assay: Cytotoxicity against human Glioma (G22) patient-derived mouse xenograft cells at 5 uM after 24 hrs by cyquant assay; type: functional, cell-based
[11] = target: T2, Signal transducer and activator of transcription 1 (Mus musculus) (UniProt P42225); assay: Modulation of EGF-induced Stat1 phosphorylation in mouse NIH3T3 cells expressing human EGFR at 5 uM preincubated for 3 hrs followed by stimulation with 1 ug/ml EGF for 12 mins by immunoblot analysis; type: cell-based
T2 sequence (whole entry): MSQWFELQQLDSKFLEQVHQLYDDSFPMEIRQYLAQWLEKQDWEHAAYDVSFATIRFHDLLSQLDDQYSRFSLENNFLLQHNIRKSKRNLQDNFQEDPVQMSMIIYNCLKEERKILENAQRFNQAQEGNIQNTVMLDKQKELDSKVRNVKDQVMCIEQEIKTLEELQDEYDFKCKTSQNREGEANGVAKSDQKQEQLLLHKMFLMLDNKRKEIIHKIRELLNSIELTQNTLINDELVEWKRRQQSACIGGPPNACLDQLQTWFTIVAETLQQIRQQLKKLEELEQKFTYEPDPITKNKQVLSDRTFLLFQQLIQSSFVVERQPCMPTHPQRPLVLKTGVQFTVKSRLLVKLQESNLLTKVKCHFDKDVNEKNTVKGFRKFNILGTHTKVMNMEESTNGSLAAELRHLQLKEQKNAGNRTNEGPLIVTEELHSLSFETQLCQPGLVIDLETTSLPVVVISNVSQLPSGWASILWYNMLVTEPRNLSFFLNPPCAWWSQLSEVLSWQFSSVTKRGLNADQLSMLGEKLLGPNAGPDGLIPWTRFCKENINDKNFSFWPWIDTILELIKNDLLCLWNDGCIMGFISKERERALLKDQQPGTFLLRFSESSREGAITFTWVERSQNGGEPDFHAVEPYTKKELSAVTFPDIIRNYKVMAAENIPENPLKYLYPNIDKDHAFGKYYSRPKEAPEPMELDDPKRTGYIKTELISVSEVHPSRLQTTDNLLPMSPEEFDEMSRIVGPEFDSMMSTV
Outline: (§3)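 Whole-cell lysates of equal total protein from NIH3T3/hEGFR fibroblasts, pretreated with or without 5 μM compound (control 0.025% DMSO) for 3 h, then stimulated with 1 μg/ml EGF for 12 min. SDS-PAGE immunoblotting for pStat1/Stat1 and pStat5/Stat5 with β-actin or GAPDH loading controls. Representative of 2–4 independent determinations.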

NIH3T3 [12] = assay: Modulation of EGF-induced Stat5 phosphorylation in mouse NIH3T3 cells expressing human EGFR at 5 uM preincubated for 3 hrs followed by stimulation with 1 ug/ml EGF for 12 mins by immunoblot analysis; type: cell-based; outline: as §3
[13] = target: Signal transducer and activator of transcription 3 (Mus musculus) (UniProt P42227); assay: Inhibition of EGF-induced Stat3 phosphorylation in mouse NIH3T3 cells expressing human EGFR at 5 uM preincubated for 3 hrs followed by stimulation with 1 ug/ml EGF for 12 mins by immunoblot analysis; type: cell-based
Outline: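 NIH3T3/hEGFR fibroblasts pretreated with or without 5 μM compound for 3 h, then stimulated with 1 μg/ml EGF for 12 min. Whole-cell lysates of equal total protein immunoblotted for phospho and total Stat3, Stat1, Stat5, Erk1/2. Controls were 0.025% DMSO-treated cells. Representative of 2–4 independent determinations.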

[14] = target: RAC-alpha serine/threonine-protein kinase (Homo sapiens) (UniProt P31749); assay: Modulation of Akt phosphorylation in human U251MG cells at 5 uM after 0.5 to 24 hrs by immunoblot analysis; type: cell-based; settings: U-251
RAC-alpha serine/threonine-protein kinase (Homo sapiens), sequence (P31749 whole entry): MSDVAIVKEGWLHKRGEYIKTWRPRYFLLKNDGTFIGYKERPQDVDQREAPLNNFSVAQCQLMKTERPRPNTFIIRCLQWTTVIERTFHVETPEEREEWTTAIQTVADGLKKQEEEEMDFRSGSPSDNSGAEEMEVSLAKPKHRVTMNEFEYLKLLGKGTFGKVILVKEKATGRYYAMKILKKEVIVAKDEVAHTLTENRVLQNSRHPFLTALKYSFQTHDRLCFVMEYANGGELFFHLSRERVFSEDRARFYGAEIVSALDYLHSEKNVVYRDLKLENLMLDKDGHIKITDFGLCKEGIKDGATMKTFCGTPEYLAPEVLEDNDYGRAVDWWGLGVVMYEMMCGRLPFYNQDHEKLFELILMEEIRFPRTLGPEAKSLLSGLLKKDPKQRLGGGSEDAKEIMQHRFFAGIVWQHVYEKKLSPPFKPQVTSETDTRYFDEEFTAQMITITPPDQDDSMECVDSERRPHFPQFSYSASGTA
Outline: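 U251MG cells treated with 5 μM compound for 0–24 h; whole-cell lysates of equal total protein immunoblotted. Controls were 0.025% DMSO-treated cells. Representative of 2–4 independent determinations.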

[15] = target: T1, Signal transducer and activator of transcription 3; assay: Inhibition of orthovandate-induced Stat3 phosphorylation in human U251MG cells at 5 uM for 3 hrs by immunoblot analysis in presence of 10 to 300 uM orthovandate; type: cell-based; settings: U-251
Outline: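 U251MG cells treated with 5 μM compound for 3 h without or with 10–300 μM Na3VO4. Whole-cell lysates of equal total protein immunoblotted for pStat3 and Stat3. Controls were 0.025% DMSO. Representative of 2–4 determinations.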

IC50 (MCF7) [µM]	inhibition [6]	Activity [7] [%]	Activity [8] [%]	inhibition (NIH3T3 [9])	IC50 [10] [µM]	inhibition [11]	inhibition [13]	Activity [14]	inhibition [15]	Structure (SMILES)	inhibition (INH) [1] [%]	inhibition (MDA-MB-231 [2])	inhibition (SF-295)	Activity [3]	Activity (U-251)	Activity (MDA-MB-231 [4])	Activity [5]	Activity (Glioma cell)	inhibition (NIH3T3 [12])
4.8	Active	18	8	inactive	2.6	inactive	Active	inactive	Active	C/C=C(\C)C(=O)OCC1=C2/C(=C\[C@@]3(C)CC[C@](O)(O3)[C@H](C)C[C@@H]2O)OC1=O	25	Active	Active	Non-toxic	Dose-dependent effect	Dose-dependent effect	Toxic	Active	inactive
10.7	Active	67	49	inactive	2.2	inactive	Active	inactive	Active	C/C=C(\C)C(=O)O[C@H]1C[C@@H](C)[C@]2(O)CC[C@](C)(/C=C3/OC(=O)C(COC(C)=O)=C31)O2	25	Active	Active	Toxic	Dose-dependent effect	Dose-dependent effect	Toxic	Active	inactive
7.6	Active	42	31	inactive	3.2	inactive	Active	inactive	Active	C/C=C(\C)C(=O)O[C@H]1C[C@@H](C)[C@]2(OC)CC[C@](C)(/C=C3/OC(=O)C(COC(C)=O)=C31)O2	25	Active	inactive	Toxic	Dose-dependent effect	Dose-dependent effect	Toxic	Active	inactive
